Experimental data: ChEMBL document CHEMBL1124947, “Cationic antiprotozoal drugs. Trypanocidal activity of 2-(4'-formylphenyl)imidazo[1,2-a]pyridinium guanylhydrazones and related derivatives of quaternary heteroaromatic compounds” (J Med Chem, 1990)

Assays:
Type in all cases: functional
[1] = system: Mus musculus; experiment: Trypanocidal Activity at I.C.E. value 0.72 when administered subcutaneously.
Method in brief: (§1)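 Mice, in groups of five per dose, were given a standard inoculum of blood-stage T. rhodesiense that is lethal to all untreated controls, then dosed subcutaneously. Usually 11 dose levels were used (2^n × 0.42 mg/kg).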

[2] = system: Mus musculus; experiment: Trypanocidal Activity at I.C.E. value 0.56 when administered subcutaneously.; method in brief: as §1
[3] = system: Trypanosoma brucei rhodesiense; experiment: In Vitro measurement of inhibition of thymidine uptake in cell culture of Trypanosoma rhodesiense; settings: read-out: ID50 (the source's name)
Method in brief: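 Parasites harvested from infected rats and incubated 3 h across a drug concentration series, usually 0.1–100 µg/mL. Incorporation of radiolabeled thymidine measured. ID50 is the concentration (µg/mL) producing 50% inhibition.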

[4] = system: Trypanosoma brucei rhodesiense; experiment: In Vitro measurement of inhibition of leucine uptake in cell culture of Trypanosoma rhodesiense; settings: read-out: ID50 (the source's name)
Method in brief: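 Trypanosomes harvested from infected rats, cultured 3 h with several concentrations of drug, usually 0.1–100 µg/mL. Radiolabeled L-leucine uptake measured. ID50 is the concentration in µg/mL giving 50% inhibition of incorporation.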

[5] = system: Mus musculus; experiment: Trypanocidal Activity at I.C.E. value 0.27 when administered perorally.
[6] = system: Mus musculus; experiment: Trypanocidal Activity at I.C.E. value 0.92 when administered subcutaneously.; method in brief: as §1

Br.C[n+]1c(/C=C/c2ccc(/C=N/NC(=N)NO)cc2)cn2ccccc21.[Br-]
CD50 [1]: 0.2 mg/kg

CN(C)C(=N)N/N=C/c1ccc(-c2cn3ccsc3[n+]2C)cc1.I.[I-]
CD50 [2]: 0.2 mg/kg | IC50 [3]: 1 µg/mL | IC50 [4]: 1 µg/mL

Br.CCCSc1ccc2n(c1)cc(-c1ccc(/C=N/NC(=N)N)cc1)[n+]2C.[Br-]
CD50 [5]: 26 mg/kg | CD50 [6]: 0.2 mg/kg
